Measurements as given in ChEMBL document CHEMBL4513216, “Probing the Open Global Health Chemical Diversity Library for Multistage-Active Starting Points for Next-Generation Antimalarials” (ACS Infect Dis, 2020).

Experiment: Toxicity liver stage against HepG2, at 10uM
Assay type: cell-based
Design: test concentration 10 uM, cell line HepG2-A16-CD81EGFP
Conditions: human, HepG2-A16-CD81EGFP cells; read-out: INHIBITION
Summary of the method: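 Uninfected HepG2-A16-CD81EGFP cells, 3 × 10^3 per well, 1536-well, plated on prespotted compound at 10 μM final, parasite-free screening media added to match infected plates; puromycin 10 μM positive, DMSO 0.5% negative; run in parallel with 48 h PbLuc assay at 37 °C, 5% CO2; viability by CellTiter-Glo luminescence, normalized to controls.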

| SMILES | cytotoxicity at 10 µM [%] |
| --- | --- |
| Cc1ccc(Oc2ncccc2C(=O)N(C)CCCN(C)C)cc1 | 1.73 |
| CC(=O)N1N=C(c2ccccc2)OC1C(=O)NCCN(C(C)C)C(C)C (stereo unspecified) | 0.238 |
| COCCNC(=O)Cn1ccc2cccc(OC)c21 | -45.8 |
| O=C(c1c(F)cccc1F)N1CCOCC1 | 5.33 |
| Cc1cccc(C)c1Nc1noc2c1CN(C(=O)c1ccn(C)n1)CC2 | 5.69 |
| Cc1noc(C)c1CCC(=O)NCC1(O)CCCN(c2ccccn2)C1 (stereo unspecified) | -3.95 |
| Cc1cc(N2CCC(Cc3ncccn3)C2)ncn1 (stereo unspecified) | 0.146 |
| Cc1ccc(-c2nnc(CNC(=O)c3cccnc3)o2)cn1 | -2.72 |
| Cc1noc(C)c1C(=O)N1CCCCC1c1cc(C)n2ccnc2n1 (stereo unspecified) | 15.8 |
| NCCn1nc(C2CCN(C(=O)Cc3ccccc3)C2)c2nccnc21 (stereo unspecified) | -15.9 |
| CN1CC(c2cc(O)nc(NCc3ccccc3Cl)n2)CC1=O (stereo unspecified) | -20.2 |
| CNC(=O)C1(c2cnccn2)CCCN1C(=O)c1ccccc1C (stereo unspecified) | -16.5 |
| COc1ccc(N(C)C(=O)C2CN(C)CCO2)cc1F (stereo unspecified) | -41.8 |
| Cn1ccnc1CN1CCCCC1c1nc(-c2ccccc2)no1 (stereo unspecified) | -47.5 |
| O=C1CCCCN1CSc1nnnn1-c1ccc(Cl)cc1 | -48.4 |
| Cn1ccc(CNC(=O)Nc2ccc(S(=O)(=O)C(F)F)cc2)c1 | 5.93 |
| COC(C(=O)NCc1c(C)nc2cc(=O)[nH]n2c1C)c1ccccc1 (stereo unspecified) | 0.493 |
| Cc1nc(CN2CCCC2Cn2ccnc2C(C)C)nc2ccccc12 (stereo unspecified) | -56.8 |
| O=C(c1cc(-n2cccn2)ccn1)N1CCOc2ncccc21 | -0.554 |
| CC(=O)NCCCSC1CCCN(c2ccccc2F)C1=O (stereo unspecified) | -0.906 |
| O=C(NCCNc1ncccn1)c1cnc(-c2ccccc2)nc1 | 12.1 |
| COc1ccc(C(CNC(=O)c2cnc(C)cn2)N2CCOCC2)cc1 (stereo unspecified) | 3.04 |
| CC(COc1ccccc1F)NC(=O)N[C@@H]1C=C[C@H](CO)C1 (stereo partly specified) | 3.53 |

| SMILES | cytotoxicity at 10 µM [%] |
| --- | --- |
| Cn1cc(CNc2ccc(CCN3CCC(C(N)=O)CC3)cc2)cn1 | -6.21 |
| Cc1cc(CNc2ccc(C(F)(F)F)cc2)no1 | -54 |
| Cc1nn(C)c(N2CCOCC2)c1CNC1CCCCNC1=O (stereo unspecified) | 5.84 |
| CCN(CC1CCOC1)C(=O)c1cn2ccc(C)cc2n1 (stereo unspecified) | 1 |
| CCN(CC1CCOC1)C(=O)c1ccn(-c2cc(C)ccc2OC)n1 (stereo unspecified) | 6.16 |
| CCN(CC)S(=O)(=O)c1ccc(CNc2cc(C)nc(C)n2)cc1 | -5.83 |
| O=S(=O)(C1CC1)N1CCCn2nnc(Cn3cccc3)c2C1 | 9.39 |
| COc1ccc(CN(C)c2ccc(-c3nccn3C)nn2)cc1OC | -3.32 |
| O=C(NCc1ccncc1)C1CN(c2nc3ccccc3s2)CCN1 (stereo unspecified) | -105 |
| CCCC(CNc1cc(C(C)C)nc2ccnn12)N(C)C (stereo unspecified) | 5.6 |
| CC(C)(N)c1cn(C2CCN(c3ncccc3Cl)CC2)nn1 | -48 |
| O=C(c1cnc(Nc2ccccc2)nc1)N1CCC2(CCNCC2)CC1 | -5.96 |
| CN(Cc1cnn(C)c1)Cc1nc(CCc2ccccc2)no1 | -26.1 |
| Cc1cc2cccc(C(=O)N3CCOC4(CNCCOC4)C3)c2o1 (stereo unspecified) | -2.21 |
| c1ccc(-n2cnnc2CCCN2CCOCC2)cc1 | -1.16 |
| Cc1nc(CN2CCCCC2CCc2ccc(O)cc2)no1 (stereo unspecified) | 1.18 |
| Cc1ccc(O)c(CN2CCn3nc(C(=O)N4CCCC4)cc3C2)n1 | 1.5 |
| Cc1ccc(CN(CCCN2CCOCC2)Cc2cncn2C)o1 | -40.3 |
| COc1ncc(CN(CCCN2CCOCC2)Cc2ccc(C)o2)cn1 | -33 |
| O=C(NCC1CC1)[C@H]1C[C@@H]2CCN(Cc3ccc4c(c3)OCO4)C[C@@H]2O1 | -0.208 |
| CN(C)C(=O)c1n[nH]c2c1CN(CC1CCC1)C2 | -2.22 |
| COc1ccc(CNC(Cc2cccs2)c2nc(C)c(C)s2)cc1OC (stereo unspecified) | -3.32 |
| Cc1cnc(CN2C[C@H]3CC(Oc4ccccc4)C[C@H]3C2)cn1 (stereo partly specified) | -24.3 |
